Biological target: 5-hydroxytryptamine receptor 4 (Homo sapiens, UniProt Q13639)
Experiment: Concentration required to produce half-maximal response against 5-hydroxytryptamine receptor in the presence of 10 nM compound in isolated human atrial myocytes
In short: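 Whole-cell patch clamp on enzymatically dissociated human atrial myocytes, room temperature (19–25 °C); Cs-based internal, pCa 8.5; I_Ca at 0 mV every 8 s, peak minus current at end of 400-ms pulse.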

5-hydroxytryptamine receptor 4, sequence (Q13639 whole entry): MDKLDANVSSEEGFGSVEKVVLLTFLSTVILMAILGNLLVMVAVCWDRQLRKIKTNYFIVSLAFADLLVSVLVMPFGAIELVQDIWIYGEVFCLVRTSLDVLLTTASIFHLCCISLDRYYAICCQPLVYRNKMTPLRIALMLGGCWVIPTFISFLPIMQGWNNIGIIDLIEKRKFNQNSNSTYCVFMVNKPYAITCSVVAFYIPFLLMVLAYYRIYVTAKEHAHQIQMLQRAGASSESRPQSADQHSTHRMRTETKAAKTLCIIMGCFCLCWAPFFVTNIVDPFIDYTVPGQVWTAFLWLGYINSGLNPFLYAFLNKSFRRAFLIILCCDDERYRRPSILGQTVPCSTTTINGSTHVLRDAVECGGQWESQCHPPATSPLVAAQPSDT

## COc1cc(N)c(Cl)cc1C(=O)OCCN1CCN(c2ncccn2)CC1 [4-Amino-5-chloro-2-methoxy-benzoic acid 2-(4-pyrimidin-2-yl-piperazin-1-yl)-ethyl ester]
  EC50: 66 nM
